According to ChEMBL document CHEMBL2150983, “Dual Inhibitor of MurD and MurE Ligases from Escherichia coli and Staphylococcus aureus” (ACS Med Chem Lett, 2012):
In brackets after ≈: the same amount, converted by molar mass. Activity calls are given as the source filed them. The calls are words filed in the database; no cut-off is given here.

How the values were obtained:
[1] = Inhibition of Escherichia coli MurD after 30 mins by HPLC analysis
Procedure, shortened: (§1)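 Radioactivity-based ligase assay on E. coli or S. aureus MurD or MurE, run with Tween-20 detergent present to prevent nonspecific inhibition by compound aggregates; IC50 values reported.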

[2] = test system: Escherichia coli; experiment: Inhibition of Escherichia coli MurE assessed as residual activity at 500 uM after 30 mins by HPLC analysis
Procedure, shortened: (§2)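 Radioactivity-based ligase assay with Tween-20 detergent present to prevent aggregate-driven inhibition; residual enzyme activity measured with compound at a single fixed concentration of 200 μM or 500 μM.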

[3] = test system: Staphylococcus aureus; experiment: Inhibition of Staphylococcus aureus MurE assessed as residual activity at 500 uM after 30 mins by HPLC analysis
[4] = Inhibition of Staphylococcus aureus MurD after 30 mins by HPLC analysis; procedure, shortened: as §1
[5] = Inhibition of Escherichia coli MurE after 30 mins by HPLC analysis; procedure, shortened: as §1
[6] = Inhibition of Staphylococcus aureus MurE after 30 mins by HPLC analysis; procedure, shortened: as §1
[7] = test system: Escherichia coli; experiment: Inhibition of Escherichia coli MurE assessed as residual activity at 200 uM after 30 mins by HPLC analysis; procedure, shortened: as §2
[8] = test system: Staphylococcus aureus; experiment: Inhibition of Staphylococcus aureus MurE at 200 uM after 30 mins by HPLC analysis; procedure, shortened: as §2
[9] = test system: Staphylococcus aureus; experiment: Antimicrobial activity against Staphylococcus aureus ATCC 29213 after 18 to 24 hrs by macrodilution method; type: functional
[10] = test system: Staphylococcus aureus; experiment: Antimicrobial activity against methicillin-resistant Staphylococcus aureus ATCC 43300 after 18 to 24 hrs by macrodilution method; type: functional
[11] = test system: Enterococcus faecalis; experiment: Antimicrobial activity against Enterococcus faecalis ATCC 29212 after 18 to 24 hrs by macrodilution method; type: functional
[12] = test system: Escherichia coli; experiment: Antimicrobial activity against Escherichia coli ATCC 25922 after 18 to 24 hrs by macrodilution method; type: functional
[13] = test system: Pseudomonas aeruginosa; experiment: Antimicrobial activity against Pseudomonas aeruginosa ATCC 27853 after 18 to 24 hrs by macrodilution method; type: functional
[14] = test system: HepG2; experiment: Cytotoxicity against human HepG2 cells up to 200 uM after 24 hrs by MTT assay; type: cell-based; conditions: hepg2, 24 h

For `O=C(O)CC[C@@H](NC(=O)c1cccc(CNc2ccc(/C=C3\SC(=O)NC3=O)cc2)c1)C(=O)O`, the IC50 [1] was 35 µM, the Activity [2] was 64% and the Activity [3] was 64%.
For `O=C(O)CC[C@@H](NC(=O)c1cccc(NCc2ccc(/C=C3\SC(=O)NC3=O)cc2)c1)C(=O)O`, the IC50 [1] was 36 µM, the IC50 [4] was 100 µM and the IC50 [5] was 200 µM. The IC50 [6] was greater than 200 µM, the Activity [7] was 51% and the inhibition [8] was “inactive”. For the same compound, the MIC [9] was greater than 128 µg/mL, the MIC [10] was greater than 128 µg/mL and the MIC [11] was greater than 128 µg/mL. The MIC [12] was greater than 128 µg/mL and the MIC [13] was greater than 128 µg/mL.
Work on `O=C(O)CC[C@@H](NC(=O)c1cccc(NCc2ccc(/C=C3\SC(=S)NC3=O)cc2)c1)C(=O)O` yielded an IC50 [1] of 8.2 µM, an IC50 [4] of 6.4 µM and an IC50 [5] of 180 µM. It also gave an IC50 [6] of 17 µM, an MIC [9] of 8 µg/mL (≈ 16 µM) and an MIC [10] of 8 µg/mL (≈ 16 µM). For the same compound, the MIC [11] was 64 µg/mL (≈ 128 µM), the MIC [12] was greater than 128 µg/mL and the MIC [13] was greater than 128 µg/mL. For the same compound, the Activity [14] was “Non-toxic”.
